Bioassay records (PubChem BioAssay)
NF-kB neuron act: compounds increasing NF-kB expression in human neuronal cells. fold change at 12.5 µM. 1.6% of 190,000 active. NF-kB reporter expression; active compounds read high; in the data active = fold change above about 3.3
Pf gametocyte: inhibitors of late stage P. falciparum gametocyte viability. AID 743093. inhibition, % at 10.9 µM. P. falciparum stage V gametocytes, ATP luminescence, 24 h. 0.065% of 150,000 active;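 active = inhibition above the mean plus 3 SD of compounds within the control limits, set per campaign, cut at about 38% in these data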;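 note: 0% = DMSO wells and 100% = medium only without gametocytes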
STAT1 act: STAT1 signaling activation. NIH 3T3 STAT1-luciferase reporter, IFN-gamma, luminescence; 100% = IFN-gamma alone, no compound. activation (% of control), % at 5.5 µM. 2.6% of 200,000 active. AID 932;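 active = activation above the screen-wide mean activation plus 3 SD, cut at about 130% in these data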;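 note: raw ratio to IFN-gamma control signal so 100% means no change and 0% no light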
STAT3 act: activators of IL-6 induced STAT3 signaling | AID 871 | U3A cells, IL-6 STAT3-luciferase reporter, luminescence; 100% = signal with IL-6 EC80 alone | 0.91% of 190,000 active | activation (% of control), % at 5.6 µM;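 active = activation above the screen-wide mean of compound activation plus 3 SD, cut at about 130% in these data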;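 note: 0% = background luminescence of wells with medium and substrate only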
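Material: human STAT1-deficient U3A cells with stable STAT3-luciferase reporter / Probe or stimulus: IL-6 stimulus at 33 ng/mL final / Schedule: 1 h compound pre-exposure, 6 h IL-6 stimulation, 37 °C / Technique: luminescence / Read-out basis: percent of IL-6-only median luminescence / Control set: IL-6-only high control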
APP 5'UTR act: APP 5'UTR luciferase reporter activation | activation, % at 2 µM | SH-SY5Y APP 5'UTR luciferase reporter, luminescence; zero percent = DMSO vehicle wells | 1% of 190,000 active;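 active = activation above a set limit, based on mean plus 3 SD of controls, cut at about 140% in these data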
STAT1 blocker: inhibitors of IFN-gamma induced STAT1 signaling | inhibition, % at 5.5 µM | AID 920 | 0.35% of 200,000 active | NIH 3T3 STAT1-luciferase reporter, luminescence;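 active = inhibition above a set limit, the mean inhibition across all tested compounds plus 3 SD, cut at about 34% in these data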;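 note: 0% = IFN-gamma with DMSO and 100% = IFN-gamma with 300 µM nifuroxazide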
The depositor's hits bear a star; · = no result shown. A selection: hits, their analogues and other compounds. The true share with any hit is near 3.9%.

SMILES	NF-kB neuron act	Pf gametocyte	STAT1 act	STAT3 act	APP 5'UTR act	STAT1 blocker
N/C(=N\OC(=O)c1ccco1)c1ccccn1	2.21	-4.5	116.0	96.7	77.0	-19.6
Cc1ccc(Nc2nc(N)nc(CSc3ncccn3)n2)cc1	5.39*	-19.1	130.5*	110.4	104.1	-33.0
O=C(NC1=NCCS1)C1COc2ccccc2O1 (stereo not given)	0.33	·	28.7	13.7	-1.7	76.6*
O=C(Nc1nnc(-c2cccs2)s1)C1CC1	1.67	-26.0	130.4*	100.6	27.4	-34.5
O=C(Nc1ccccc1C(=O)OCC(=O)c1c[nH]c2ccccc12)c1ccco1	0.57	-13.4	103.8	116.0	4.1	-4.2
CN1CCc2c(sc3c2C(=O)NC(c2ccccc2)N3)C1 (stereo not given)	0.8	7.7	106.2	100.4	-2.7	-6.8
CC(C)(C=O)C1=CC(=O)c2ccccc2C1=O	0.97	20.6	87.7	139.1*	-80.5	13.8
CN(C)c1ccc(-c2noc(-c3ccccc3O)n2)cc1	1.51	·	97.1	67.8	144.0*	3.2
CCN(C(=O)c1cc2c(=O)[nH]c3ccc(C)cc3c2s1)c1ccc(OC)cc1	·	18.6	·	·	·	·
Clc1ccc(-c2cn3nc4c(nc3n2)CCCC4)cc1	2.12	-4.8	113.1	60.1	190.9*	-14.1
Cc1ccc(-c2nc(-c3cccnc3)no2)c(C)c1	4.77*	·	147.3*	90.5	144.0*	-53.6
CCOC(=O)c1sc(NC(=O)C(C)Sc2nc(N)cc(=O)[nH]2)nc1C (stereo not given)	1	6.3	106.7	99.0	19.0	-5.3
CC(=O)NC(Cc1ccccc1C)C(=O)NC1CCN(C(=O)c2ccc(C)cc2)CC1 (stereo not given)	1.28	-12.4	93.9	99.3	-14.1	5.4
CC(C)(C)C1CCc2c(sc(NC(=O)c3ccco3)c2C(N)=O)C1 (stereo not given)	0.88	-1.2	86.3	91.5	11.2	14.8
COc1ccccc1-c1nc(-c2ccc(Br)cc2)no1	4.66*	·	135.3*	135.1*	162.5*	-35.9
Nc1c2c(nc3ccccc13)CSCC2	·	1.4	·	·	·	·
Clc1ccc(/C=N/NC(=Nc2ccccc2)c2ccccn2)c(Cl)c1	3.13	·	128.5	101.0	164.1*	-31.7
NC(=O)c1sc2nc(-c3cccnc3)ccc2c1N	·	3.6	·	·	·	·
COc1ccc(C)cc1Nc1nc(N)c2ccccc2n1	·	-1.1	·	·	·	·
Oc1c(N=Nc2ccccn2)ccc2ccccc12	3.56*	-10.2	106.0	96.6	-82.2	-6.7
O=C(COC(=O)Cc1ccccc1F)Nc1ccc(SC(F)F)cc1	1.14	2.0	104.2	99.5	8.8	-4.7
Cc1ccc(NC(=O)c2ccco2)cc1C	2.38	-5.0	131.7*	97.2	105.0	-34.8
COc1ccc(/C(C)=N/Nc2cccc(C(=O)O)c2)cc1OC	1.08	-28.7	106.8	111.5	217.2*	-8.9
Cc1cc(Oc2ccc(=O)n(C)n2)nc(=S)[nH]1	1.17	·	97.7	99.1	-22.1	0.6
Cc1ccccc1N1C(=O)C2ON(c3ccccc3)C(c3ccco3)C2C1=O (stereo not given)	·	-2.5	·	·	·	·
SMILES	NF-kB neuron act	Pf gametocyte	STAT1 act	STAT3 act	APP 5'UTR act	STAT1 blocker
O=C1CCN(C(=O)/C=C/c2ccccc2)c2ccccc21	1.95	-2.2	129.3*	90.9	15.3	-30.6
CN(C(=O)c1ccc(NC(=O)Cc2ccc(NC(=O)C3CCCN(C(=O)C4CC4)C3)cc2)cc1)C1CC1 (stereo not given)	·	3.5	·	·	·	·
CN(C)C(=O)CN(c1ccc(F)c(Cl)c1)S(C)(=O)=O	0.97	·	93.7	135.2*	3.5	6.9
Cc1ccc(C(=O)N(C)CC(=O)Nc2ccc(F)c(F)c2F)o1	0.98	13.2	106.1	110.2	-1.6	-8.3
CC1CN(CCC(=O)Nc2ccccc2F)CC(C)O1 (stereo not given)	·	-10.6	·	·	·	·
CC[C@]12C(=O)N(C)C[C@H]([C@@H]3C(=O)N(C)C(=O)[C@@H]31)N2C(=O)c1ccc(F)cc1	·	20.6	·	·	·	·
COc1ccccc1N1CCN(C(=O)c2cc(-c3ccc(C)cc3)on2)CC1	1.08	·	94.4	95.3	8.0	6.0
Cc1ccc(C(=O)Nc2cnc3ccccn3c2=O)cc1	2.61	·	131.8*	86.6	38.9	-34.4
CN(C)c1ccc(/C=N/NC(=O)c2ccn(C)n2)cc1	·	8.9	·	·	·	·
c1ccc(-c2csc(Nc3cccnc3)n2)nc1	1.39	-31.5	126.7	97.6	20.5	-34.5
Cc1nn(C)c(=O)n1-c1ccc(Oc2ccccc2)cc1	1	-22.1	101.0	108.6	·	-1.1
COc1ccc(C(=O)/C=C/Nc2ccc(S(N)(=O)=O)cc2)cc1OC	·	-5.0	·	·	·	·
COc1ccc(C(=O)N2CC(=O)N(CCc3ccccc3)C(=O)C2)cc1OC	1.31	·	100.0	143.7*	6.0	0.0
Cc1cc(N2CCOCC2)n2ncc(-c3ccccc3)c2n1	0.81	8.9	70.9	47.0	142.5*	31.6
COc1cccc(-c2nnc(-c3ccco3)o2)c1	2.96	·	144.1*	95.7	108.9	-49.9
CCOC(=O)c1sc2nc(NC(=O)C3CC3)sc2c1C	1.48	·	109.5	119.2	14.3	-10.5
O=C(COC(=O)CCc1nc2ccccc2c(=O)[nH]1)NC(=O)NC1CCCC1	0.97	22.3	98.2	100.7	3.0	2.0
C/C(=N\Nc1nccnc1Cl)c1ccc(O)cc1	·	-17.5	·	·	·	·
CC1CCC/C(=C(\C#N)c2nc(-c3cc4ccccc4oc3=O)cs2)C1 (stereo not given)	0.8	·	122.4	110.7	148.2*	-24.7
COC(=O)c1sc2nc(-c3ccco3)ccc2c1N	1.48	-13.5	141.4*	80.2	161.7*	-44.7
COc1cccc(-c2cc3nc4c(c(NCC(C)(C)CN(C)C)n3n2)CCCC4)c1	0.9	15.7	140.4*	108.4	102.8	-44.8
CCCCCNCC(=O)Nc1cccc(C(=O)Nc2cccc(C(F)(F)F)c2)c1	0.73	·	87.5	110.5	22.6	11.8
O=C(Nc1ccccc1)N1CCc2ccccc21	6.54*	-6.8	146.0*	87.2	102.2	-47.0
Nc1nonc1NC(=O)NN=C1CCCCC1	0.99	-34.3	106.1	90.7	10.0	-6.9
COc1ccc([C@H]2CC(=O)C=C(c3ccccc3OC)C2)cc1OC	·	11.1	·	·	·	·
CSc1ccc(/C=N/NC(=O)c2cccc(O)c2)cc1	4.45*	-12.9	96.5	65.4	158.8*	3.9
COC(=O)c1c(C)[nH]c(C(=O)/C=C/c2ccccc2)c1C	1.55	·	140.1*	77.4	120.6	-44.9
Cc1c(C(=O)N/N=C/c2ccncc2)no[n+]1[O-]	0.9	-40.0	97.6	97.7	-30.7	0.5
Cc1ccc(S(=O)(=O)N(C)c2ccc(OCC(=O)Nc3cccc(-n4cnnn4)c3C)cc2)cc1	·	-5.4	·	·	·	·
N/C(=N\OC(=O)CCCOc1ccc(Cl)cc1Cl)c1ccncc1	1.08	-29.4	104.0	97.5	-1.1	-7.4
